Screening data: PubChem, Sanford-Burnham Center for Chemical Genomics
Sampled rows, rich in hits. Any-hit rate of the full collection: about 3.1%.
Apaf1 inhib: inhibitors of human Apaf-1 apoptosome. actives 0.71% (n = 330,000). inhibition, % at 20 µM. AID 489030. O14727. reconstituted apoptosome caspase-3 activity, DEVD-Rh110 fluorescence; active = inhibition of at least 40% at 20 µM
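System – cell-free apoptosome with Apaf-1, procaspase-3 and caspase-9 · Buffer or medium – pH 7.5 Hepes buffer with CHAPS, BSA, DTT · Also added – cytochrome c with DEVD-Rh110 · Times – 30 min compound preincubation, 50 min activation, room temperature · Technique – Rh110 fluorescence intensity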
SENP8 block-1: blocks human SENP8 cleavage of Nedd8 substrate. recombinant SENP8, Nedd8 substrate fluorescence. Q96LD8. AID 602440. actives 0.64% (n = 360,000). inhibition, % at 20 µM; in the data active = inhibition mostly above about 40%, no sharp cut-off; inactive = mostly below about 27%
Target sequence (Q96LD8 whole entry, looked up): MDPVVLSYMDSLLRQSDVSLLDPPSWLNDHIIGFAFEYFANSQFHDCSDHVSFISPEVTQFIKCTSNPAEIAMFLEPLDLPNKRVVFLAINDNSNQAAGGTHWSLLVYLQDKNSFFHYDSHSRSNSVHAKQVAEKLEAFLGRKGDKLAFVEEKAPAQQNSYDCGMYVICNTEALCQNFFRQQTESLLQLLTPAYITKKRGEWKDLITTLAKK
SENP6 inh: inhibitors of human SENP6 protease; Recombinant SENP6 catalytic domain, aminoluciferin luminescence; AID 2599; inhibition, % at 10 µM; Q9GZR1; actives 1.8% (n = 330,000);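 active = inhibition above about 50% at the single tested dose, limit read from the data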
SENP7 inh: blocks the human protease SENP7. Q9BQF6. recombinant SENP7, Z-RLRGG-aminoluciferin luminescence, 40 min. inhibition, % at 5 µM. actives 1.5% (n = 330,000);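 active = inhibition above about 50% at the single test dose, limit read from the data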
Target sequence (Q9BQF6 706-1050 limits assumed): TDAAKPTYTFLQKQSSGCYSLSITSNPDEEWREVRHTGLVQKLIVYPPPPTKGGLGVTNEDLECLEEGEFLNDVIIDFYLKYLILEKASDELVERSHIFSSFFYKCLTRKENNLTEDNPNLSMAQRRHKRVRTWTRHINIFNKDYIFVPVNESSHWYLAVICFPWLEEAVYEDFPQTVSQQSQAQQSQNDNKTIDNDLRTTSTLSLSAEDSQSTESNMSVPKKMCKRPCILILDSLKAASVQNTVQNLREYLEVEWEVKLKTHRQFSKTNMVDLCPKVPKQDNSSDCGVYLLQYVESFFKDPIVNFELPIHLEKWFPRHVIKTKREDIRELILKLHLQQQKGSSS
SENP8 block-2: inhibitors of human SENP8 protease | purified SENP8, Z-RLRGG-aminoluciferin cleavage, luminescence | inhibition, % at 10 µM | AID 2540 | actives 1.2% (n = 330,000) | Q96LD8; in the data active = inhibition above about 50%
UBC13 polyUb: blocks human UBC13 polyubiquitin chain formation. AID 485273. inhibition, % at 20 µM. TR-FRET. actives 0.47% (n = 330,000); in the data active = inhibition above about 45%, passing the limit was not always enough
A number is an active result; i = inactive; ? = inconclusive; nt = no result given.

SMILES	Apaf1 inhib	SENP8 block-1	SENP6 inh	SENP7 inh	SENP8 block-2	UBC13 polyUb
COc1ccccc1N1CCN(S(=O)(=O)CCNC(=O)C(C)Oc2ccccc2)CC1 (stereo not drawn)	nt	i	nt	nt	nt	nt
O=C(Nc1cccc(Cl)c1)c1ccc2c(=O)n3c(nc2c1)CCCCC3	i	i	83.5	80.5	63.6	i
CCOc1ccccc1NC(=O)c1ccc2c(O)c(S(=O)(=O)c3ccccc3)c(=O)[nH]c2c1	nt	i	nt	nt	nt	nt
COc1ccc(N2CCN(C(CNS(=O)(=O)c3cccs3)c3cccnc3)CC2)cc1 (stereo not drawn)	i	42	i	i	i	i
COc1ccc(N=Nc2nc3ccc(Br)cc3n2C)cc1	nt	64.3	nt	nt	nt	nt
CCc1ccc(/C=C\C(=O)N2CCc3ccccc3C2)cc1	i	i	60.6	i	i	?
O=C(c1ccc(Cl)cc1)[C@@H]1[C@@H]2C(=O)N(c3ccccc3)C(=O)[C@@H]2C2c3ccccc3C=NN21 (stereo partly drawn)	i	i	i	i	i	i
Cc1ccc(NC(=S)N/C(=N/S(=O)(=O)c2ccccc2)c2ccccc2)cc1	i	i	i	i	i	i
Cc1[nH]n(-c2nc(-c3ccc(Cl)cc3)cs2)c(=O)c1N=Nc1ccc(O)cc1	i	41	i	i	i	i
CCN(CC)C(=O)CSc1ncnc2c(-c3ccc(OC)cc3)nsc12	i	nt	51	i	52	i
Nc1nn2cc(-c3ccc(Br)cc3)nc2c2ccccc12	i	i	87	79	75	i
Cc1ccc(N=Nc2ccc(O)c3ncccc23)cc1	nt	43	nt	nt	nt	nt
COc1ccc(-n2c(C)cc(/C=C3\C(=O)NN(c4ccccc4)C3=O)c2C)cc1	i	i	i	i	i	i
Cc1ccc(-c2cnc(-c3ccncc3)o2)cc1	i	i	i	i	i	i
COc1ccccc1C(=O)Nc1nc2cc3c(cc2s1)OCO3	i	i	i	79	i	i
CS(=O)(=O)N1N=C(c2ccc(Cl)cc2)CC1c1cccs1 (stereo not drawn)	i	i	51.1	i	i	i
Nc1cc(N)cc(-c2nc3ccccc3o2)c1	i	i	i	i	i	i
Cn1c(CNc2ccc(Cl)cc2)nc2ccccc21	i	i	i	i	i	i
O=C(NCCCO)Nc1ccc2nc(-c3ccco3)c(-c3ccco3)nc2c1	57	nt	i	i	i	i
CC(C)N=c1cc2n(-c3ccc(Cl)cc3)c3ccccc3nc-2cc1Nc1ccc(Cl)cc1	68	i	i	i	i	i
NC(=S)N/N=C/c1coc2ccc(O)cc2c1=O	i	i	i	i	i	i
Cn1c(-c2ccc3c(c2)OCO3)cc(=O)c2ccccc21	i	i	i	i	i	i
CCNc1ccc2noc3c2c1C(=O)c1ccccc1-3	i	42.0	i	i	i	i
CC1OC(CC(=O)O)CC2=C1C(=O)c1c(O)cccc1C2=O (stereo not drawn)	nt	89	nt	nt	nt	nt
CC(=O)Nc1ccc(S(=O)(=O)Nc2nc3ccccc3nc2N2CCCC2)cc1	i	i	i	i	i	i
SMILES	Apaf1 inhib	SENP8 block-1	SENP6 inh	SENP7 inh	SENP8 block-2	UBC13 polyUb
O=C(c1cc2c(s1)CCCC2)n1cccn1	i	i	57.7	63.5	i	i
COc1ccc(C(C#N)N2N=C(c3ccccc3)CC2c2ccccc2)cc1OC (stereo not drawn)	i	i	i	73	i	i
COC(=O)c1c[nH]c2c1-c1cc(C(=O)OCc3ccccc3)n(S(=O)(=O)c3ccc(C)cc3)c1C(=O)C2=O	nt	104.9	nt	nt	nt	nt
c1ccc([C@H]2CNCCN2CCc2cccc3ccccc23)cc1	55	i	i	i	i	i
COc1cc(-c2cnc3c(NC=O)cc(-c4ccsc4)cn23)cc(OC)c1OC	nt	i	nt	nt	nt	nt
Cc1ccc(C)c2c1CCCC2=O	nt	i	nt	nt	nt	nt
CCCCC(=O)N(C)c1c(CC)nc2c(OCc3cccc(Cl)c3)cccn12	nt	i	nt	nt	nt	nt
CC1=NN(c2ccccc2)C(=O)C1N=Nc1ccc(S(N)(=O)=O)cc1 (stereo not drawn)	i	52.1	i	i	i	i
COC(=O)CC1(c2ccc(OC)cc2)C(=O)c2ccccc2C1=O	i	i	i	i	i	i
O=C(Nc1nc2cc3c(cc2s1)OCCO3)c1ccc([N+](=O)[O-])o1	i	i	87	88	74	i
Cc1cc(C)n2nc(C(=O)Nc3ccc4c(c3)OCO4)nc2n1	i	i	i	i	i	i
CCOC(=O)NC(=O)/C(C#N)=N\Nc1cccc(Cl)c1	i	i	i	i	i	i
Cc1ccc(-c2csc3nc4c5ccccc5c(NCCCN5CCOCC5)nn4c(=O)c23)cc1	i	nt	i	i	i	56
Cn1cc([C@]2(O)C(=O)Nc3c(F)cccc32)c2ccccc21	nt	i	nt	nt	nt	nt
COc1cccc(CNc2nc3cc(-c4ccc(OC)cc4C)sc3c(=O)n2C)c1	nt	i	nt	nt	nt	nt
O=S(=O)(c1ccc2nc(-c3ccco3)c(-c3ccco3)nc2c1)N1CCOCC1	77	i	i	i	i	i
O=C(Nc1ccc2oc(-c3ccccc3F)nc2c1)c1ncn[nH]1	i	i	82	81	51	i
O=C(c1ccco1)[C@@H]1[C@@H]2C(=O)N(c3ccccc3)C(=O)[C@@H]2C2c3ccccc3C=CN21 (stereo partly drawn)	85.6	i	87.0	i	63.8	i
Cc1cccc(-c2cnc(C(O)c3ccc(-c4ccccc4)cc3)[nH]2)c1 (stereo not drawn)	nt	i	nt	nt	nt	nt
CCN(CC)CCCNC(=O)c1ccc2c3n(nc2c1)-c1ccc(Cl)cc1CO3	i	i	i	i	i	i
COc1cccc(NC(=O)/C=C/c2ccccc2[N+](=O)[O-])c1	i	i	97.8	93.7	90.5	i
C#CCNC(=O)C[C@@H]1C[C@@]2(C(=O)OCC)CCCC=C2N(CCC2=CCCCC2)C1=O	nt	i	nt	nt	nt	nt
COc1ccc(C(O)c2nc(-c3ccncc3)cs2)cc1 (stereo not drawn)	nt	i	nt	nt	nt	nt
COc1cccc(/C=C2\CCc3ccccc3C2=O)c1	i	i	99	94	95	i
COc1ccc(OCCOC(=O)CNC(=O)c2ccc(F)cc2)cc1	nt	i	nt	nt	nt	nt
Cc1ccc2nc(N3C(=O)C(O)=C(C(=O)c4cc5ccccc5o4)C3c3cccs3)sc2c1 (stereo not drawn)	i	i	88	78	68	i
CCCCCC(=O)N/N=C/c1ccc([N+](=O)[O-])o1	i	i	i	i	i	i
CN1C(=O)/C(=C/c2cc(N=Nc3ccccc3)ccc2O)SC1=S	i	39	i	i	i	i
O=C(N/N=C1/C(=O)c2cccc3cccc1c23)c1ccc(Cl)cc1	i	48.1	i	i	i	i
O=C(NCc1cccs1)c1ccc2sc([C@@H]3O[C@H](CO)[C@H](O)[C@H](O)[C@H]3O)nc2c1	nt	i	nt	nt	nt	nt
